The source made the active and inactive calls. The rule behind the calls is not given here.
Columns and labels:
[1] = tested on: MGC-803; assay: Induction of cell cycle arrest in human MGC-803 cells assessed as accumulation of cells at G2/M phase at 50 uM incubated for 24 hrs by PI staining based flow cytometry (Rvb=12.91%); format: functional
[2] = tested on: MGC-803; assay: Induction of cell cycle arrest in human MGC-803 cells assessed as accumulation of cells at G0/G1 phase at 50 uM incubated for 24 hrs by PI staining based flow cytometry (Rvb=59.09%); format: functional
[3] = tested on: U-251; assay: Antiproliferative activity against human U-251 cells incubated for 48 hrs by MTT assay; format: functional, cell-based; conditions: U-251, 48 h
Procedure, shortened: (§1)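 Monolayer cells in DMEM with 10% FBS, penicillin and streptomycin, 37°C, 5% CO2. Exponentially growing cells were seeded in 96-well plates and exposed to compound for 48 h. MTT was then added for 4 h at 37°C. Medium was removed, formazan dissolved in DMSO, and OD read at 490 nm. Each plate had five replicate wells, and assays were repeated three times per line.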

[4] = tested on: MGC-803; assay: Antiproliferative activity against human MGC-803 cells incubated for 48 hrs by MTT assay; format: functional, cell-based; conditions: MGC-803, 48 h
Procedure, shortened: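 Cells kept as monolayers in DMEM with 10% FBS, streptomycin and penicillin, 37°C, 5% CO₂. Exponentially growing cells seeded in 96-well plates, exposed 48 h, then MTT (10 mg/mL stock) for 4 h at 37°C. Medium removed, formazan dissolved in DMSO, OD read at 490 nm. Five wells per condition; each cell line run three times.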

[5] = tested on: T-24; assay: Antiproliferative activity against human T24 cells incubated for 48 hrs by MTT assay; format: functional, cell-based; conditions: T-24, 48 h; procedure, shortened: as §1
[6] = tested on: MDA-MB-231; assay: Antiproliferative activity against human MDA-MB-231 cells incubated for 48 hrs by MTT assay; format: functional, cell-based; conditions: MDA-MB-231, 48 h; procedure, shortened: as §1
[7] = tested on: A549; assay: Antiproliferative activity against human A549 cells incubated for 48 hrs by MTT assay; format: functional, cell-based; conditions: A549, 48 h; procedure, shortened: as §1
[8] = Cytotoxicity against HUVEC cells incubated for 48 hrs by MTT assay; format: toxicity, cell-based; conditions: human; procedure, shortened: as §1
[9] = tested on: MGC-803; assay: Induction of ferroptosis in human MGC-803 cells assessed as reduction of GPX4 protein expression level at 25 to 50 uM incubated for 24 hrs by Western blot analysis; format: functional, cell-based; conditions: dose 25-50 µM
Procedure, shortened: (§2)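 MGC-803 cells treated 25 or 50 μM for 24 h, lysed in ice-cold 1% SDS/Tris-HCl pH 7.5 buffer with EDTA, NaCl and protease inhibitors, spun 12,000g 18 min. Protein quantified by BCA; 40–50 μg resolved on 10% SDS-PAGE, transferred to PVDF, milk-blocked 2 h, primary antibody overnight, HRP secondary 1 h at RT. ECL detection with densitometry.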

[10] = tested on: MGC-803; assay: Antitumor activity against human MGC-803 cells xenografted in nude mouse assessed as tumor inhibition ratio at 48 mg/kg, ip administered once every two days for 21 days relative to control; format: functional; conditions: MGC-803, 504 h, time 21 day
Procedure, shortened: (§3)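 1×10^6 tumor cells injected s.c. into the right flank of nude mice. At mean tumor volume 60–80 mm³, animals randomized to vehicle or treatment groups (n = 6). Compound in 5% v/v DMSO/saline given i.p. every 2 days. Tumor size and weight recorded; volume = lw²/2 from length and width. Body weight tracked as the systemic toxicity index.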

[11] = Toxicity in nude mouse xenografted with human MGC-803 cells assessed as pathological changes in spleen at 12 to 48 mg/kg, ip administered once every two days for 21 days by H and E staining based analysis; format: organism-based; conditions: in vivo, 504 h, dose 12-48 mg/kg, time 21 day
Procedure, shortened: (§4)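 Nude mice carrying s.c. xenografts (1×10^6 cells, right flank) randomized at 60–80 mm³ (n = 6), dosed i.p. every 2 days in 5% v/v DMSO/saline. Major organs examined by H&E staining at 200× magnification.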

[12] = tested on: MGC-803; assay: Antitumor activity against human MGC-803 cells xenografted in nude mouse assessed as tumor inhibition ratio at 24 mg/kg, ip administered once every two days for 21 days relative to control; format: functional; conditions: MGC-803, 504 h, time 21 day; procedure, shortened: as §3
[13] = tested on: U-251; assay: Antitumor activity against human U-251 cells xenografted in nude mouse assessed as tumor inhibition ratio at 24 mg/kg, ip administered once every two days for 21 days relative to control; format: functional; conditions: U-251, 504 h, time 21 day; procedure, shortened: as §3
[14] = Toxicity in nude mouse xenografted with human U-251 cells assessed as pathological changes in heart at 24 to 48 mg/kg, ip administered once every two days for 21 days by H and E staining based analysis; format: organism-based; conditions: in vivo, 504 h, dose 24-48 mg/kg, time 21 day; procedure, shortened: as §4
[15] = Toxicity in nude mouse xenografted with human U-251 cells assessed as pathological changes in liver at 24 to 48 mg/kg, ip administered once every two days for 21 days by H and E staining based analysis; format: organism-based; conditions: in vivo, 504 h, dose 24-48 mg/kg, time 21 day; procedure, shortened: as §4
[16] = Toxicity in nude mouse xenografted with human U-251 cells assessed as pathological changes in lung at 24 to 48 mg/kg, ip administered once every two days for 21 days by H and E staining based analysis; format: organism-based; conditions: in vivo, 504 h, dose 24-48 mg/kg, time 21 day; procedure, shortened: as §4
[17] = tested on: MGC-803; assay: Induction of cell cycle arrest in human MGC-803 cells assessed as accumulation of cells at G0/G1 phase at 25 uM incubated for 24 hrs by PI staining based flow cytometry (Rvb=59.09%); format: functional
[18] = tested on: MGC-803; assay: Induction of cell cycle arrest in human MGC-803 cells assessed as accumulation of cells at G2/M phase at 25 uM incubated for 24 hrs by PI staining based flow cytometry (Rvb=12.91%); format: functional
[19] = tested on: MGC-803; assay: Induction of cell cycle arrest in human MGC-803 cells assessed as accumulation of cells at S phase at 25 uM incubated for 24 hrs by PI staining based flow cytometry (Rvb=28.00%); format: functional
[20] = tested on: MGC-803; assay: Induction of cell cycle arrest in human MGC-803 cells assessed as accumulation of cells at G0/G1 phase at 100 uM incubated for 24 hrs by PI staining based flow cytometry (Rvb=59.09%); format: functional
[21] = tested on: MGC-803; assay: Induction of cell cycle arrest at S phase in human MGC-803 cells assessed as increase in P21 protein expression level at 25 to 50 uM incubated for 24 hrs by Western blot analysis; format: functional, cell-based; conditions: dose 25-50 µM; procedure, shortened: as §2
[22] = tested on: MGC-803; assay: Induction of cell cycle arrest at S phase in human MGC-803 cells assessed as decrease in CDK2 protein expression level at 25 to 50 uM incubated for 24 hrs by Western blot analysis; format: functional, cell-based; conditions: dose 25-50 µM; procedure, shortened: as §2
[23] = tested on: MGC-803; assay: Induction of ferroptosis in human MGC-803 cells assessed as increase in intracellular iron level incubated for 24 hrs by FerroOrange staining based confocal microscopic analysis; format: functional, cell-based; conditions: dose 25-50 µM
[24] = tested on: MGC-803; assay: Induction of ferroptosis in human MGC-803 cells assessed as accumulation of intracellular ROS level by measuring increase in red fluorescence intensity at 25 to 50 uM incubated for 24 hrs by DHE staining based confocal microscopic analysis; format: functional, cell-based; conditions: dose 25-50 µM
[25] = tested on: MGC-803; assay: Induction of ferroptosis in human MGC-803 cells assessed as appearance of ruptured mitochondria at 5 uM incubated for 24 hrs by TEM analysis; format: functional, cell-based
Procedure, shortened: (§5)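 Cell samples prefixed in 3% glutaraldehyde, postfixed in 1% osmium tetroxide, dehydrated through graded acetone (30–100%), embedded in Epon812, cut into 60–90 nm ultrathin sections on copper grids, stained with uranyl acetate 10–15 min and lead citrate 1–2 min at room temperature, examined by TEM.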

[26] = tested on: MGC-803; assay: Induction of ferroptosis in human MGC-803 cells assessed as appearance of smaller mitochondria at 5 uM incubated for 24 hrs by TEM analysis; format: functional, cell-based; procedure, shortened: as §5

For `CN(C)CCN1C(=O)c2cccc3c(N4CCN(C(=O)CCOCCOCCOCCOCCNC(=O)CCCCC5SCC6NC(=O)NC65)CC4)ccc(c23)C1=O` (stereo unspecified), the Activity [1] was 26.25%, the Activity [2] was 33.17% and the IC50 [3] was > 50 µM. For the same compound, the IC50 [4] was > 50 µM, the IC50 [5] was > 50 µM and the IC50 [6] was > 50 µM. For the same compound, the IC50 [7] was > 50 µM, the IC50 at 48 h [8] was > 50 µM and the Activity [9] was “Active”. For the same compound, the inhibition in vivo at 48 mg/kg [10] was 65.5%, the Activity [11] was “Non-Toxic” and the inhibition in vivo at 24 mg/kg [12] was 39.6%. For the same compound, the inhibition in vivo at 24 mg/kg [13] was 74.8%, the Activity [14] was “Non-Toxic” and the Activity [15] was “Non-Toxic”. For the same compound, the Activity [16] was “Non-Toxic”, the Activity [17] was 53.99% and the Activity [18] was 23.3%. The Activity [19] was 22.7%, the Activity [20] was 39.71% and the Activity [21] was “Active”. For the same compound, the Activity [22] was “Active”, the Activity [23] was “Dose-Dependent Effect” and the Activity [24] was “Active”. For the same compound, the Activity [25] was “Active” and the Activity [26] was “Active”.

Reference: ChEMBL document CHEMBL5532699, “Design, docking optimization, and evaluation of biotin-PEG4-1,8-naphthalimide as a potent and safe antitumor agent with dual targeting of ferroptosis and DNA” (RSC Med Chem, 2024)
